Source: ChEMBL document CHEMBL4145654, “Structure-Based Discovery of CF53 as a Potent and Orally Bioavailable Bromodomain and Extra-Terminal (BET) Bromodomain Inhibitor” (J Med Chem, 2018)

How the values were obtained:
Homo sapiens [1] = species: Homo sapiens; assay: Selectivity index, ratio of Kd for human CECR2 (P423 to D543 residues) to Kd for human BRDT bromodomain 2 (K250 to E382 residues)
Homo sapiens [2] = species: Homo sapiens; assay: Selectivity index, ratio of Kd for human CREBBP (R1081 to G1197 residues) to Kd for human BRD3 bromodomain 1 (P24 to E144 residues)
[3] = molecular target: Bromodomain-containing protein 2 (Homo sapiens, UniProt P25440); assay: Binding affinity to human BRD2 bromodomain 1 (K71 to N194 residues) expressed in bacterial expression system by BROMOscan assay
Homo sapiens [4] = species: Homo sapiens; assay: Selectivity index, ratio of Kd for human EP300 (A1040 to G1161 residues) to Kd for human BRD4 bromodomain 1 (N44 to E168 residues)
Homo sapiens [5] = species: Homo sapiens; assay: Selectivity index, ratio of Kd for human CECR2 (P423 to D543 residues) to Kd for human BRD3 bromodomain 2 (G306 to P416 residues)
Homo sapiens [6] = species: Homo sapiens; assay: Selectivity index, ratio of Kd for human CREBBP (R1081 to G1197 residues) to Kd for human BRDT bromodomain 1 (N21 to E137 residues)
Mus musculus [7] = assay: Cmax in Balb/c mouse at 25 mg/kg, po by LC-MS/MS analysis; type: ADME, organism-based; parameters: dose 25 mg/kg, route oral; conditions: in vivo
Outline: (§1)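 Balb/c mice dosed iv at 5.0 mg/kg or po at 25 mg/kg, compound in vehicle of 20% (v/v) PCP and 70% (v/v) PBS. Serial blood samples taken at 0, 5, 15, 30 min and 1, 2, 4, 6, 8, 24 h. Plasma obtained by centrifugation and stored at −80 °C. Analysis by LC-MS/MS, positive-ion MRM. Parameters from noncompartmental analysis.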

Homo sapiens [8] = species: Homo sapiens; assay: Selectivity index, ratio of Kd for human EP300 (A1040 to G1161 residues) to Kd for human BRD3 bromodomain 1 (P24 to E144 residues)
[9] = AUC in Balb/c mouse at 5 mg/kg, iv by LC-MS/MS analysis; type: ADME, organism-based; conditions: in vivo; outline: as §1
CREB-binding protein = CREB-binding protein (Homo sapiens, UniProt Q92793); assay: Binding affinity to human CREBBP (R1081 to G1197 residues) expressed in bacterial expression system by BROMOscan assay
MDA-MB-231 = assay: Growth inhibition of human MDA-MB-231 cells after 4 days by WST-8 assay; type: functional, cell-based; conditions: MDA-MB-231, 96 h
Outline: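 Cells used within 3 months of thaw. Breast cancer cells seeded at 3000 cells/well, then serially diluted compound added, cultured 4 days. Growth read by WST-8 (10% v/v final, 1−3 h, 450 nm). Readings normalized to DMSO-treated cells. IC50 by nonlinear regression.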

Mus musculus [10] = assay: Toxicity in SCID mouse xenografted with human MDA-MB-231 cells assessed as change in body weight at 10 to 50 mg/kg administered via oral gavage measured 2 to 3 times per week during compound dosing and measured weekly post treatment; type: organism-based; conditions: in vivo
Outline: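 Xenografts raised by subcutaneous dorsal injection of 5 × 10⁶ cells in 50% Matrigel into SCID mice, one tumor per mouse. Mice randomized to treatment or vehicle groups at about 100 mm3 tumor volume. Compounds given by oral gavage at the indicated dose-schedules, with percentage body-weight change tracked alongside tumor volume (L × W²/2).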

[11] = molecular target: Serine/threonine-protein kinase PLK4 (Homo sapiens, UniProt O00444); assay: Inhibition of human PLK4 using casein as substrate in presence of [gamma-33P]-ATP
RS4-11 [12] = assay: Antitumor activity against human RS4:11 cells xenografted in SCID mouse assessed as tumor growth inhibition at 50 mg/kg administered via oral gavage measured on day 35; type: functional; conditions: RS4-11, po, 840 h, read-out: TGI
Outline: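 Each SCID mouse received a single dorsal subcutaneous tumor of 5 × 10⁶ RS4;11 or MDA-MB-231 cells in 50% Matrigel. At about 100 mm3, mice were randomised to treatment or vehicle control groups. Dosing was by oral gavage at the stated schedules. Tumor volume was L × W²/2, and body weight was tracked. TGI versus vehicle at end of treatment was tested by unpaired two-tailed t-test.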

Homo sapiens [13] = species: Homo sapiens; assay: Selectivity index, ratio of Kd for human EP300 (A1040 to G1161 residues) to Kd for human BRD4 bromodomain 2 (K333 to E460 residues)
[14] = molecular target: Transcription intermediary factor 1-alpha (Homo sapiens, UniProt O15164); assay: Binding affinity to human TRIM24 (P790 to P977 residues) expressed in bacterial expression system by BROMOScan assay
RS4-11 [15] = assay: Antitumor activity against human RS4:11 cells xenografted in SCID mouse assessed as tumor growth inhibition at 25 mg/kg administered via oral gavage measured on day 35; type: functional; conditions: RS4-11, po, 840 h, read-out: TGI
Outline: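 SCID mice were implanted subcutaneously on the dorsal side with 5 × 10⁶ MDA-MB-231 or RS4;11 cells in 50% Matrigel, one tumor per mouse. At ca. 100 mm3, mice were randomized to treatment or vehicle groups and dosed by oral gavage. Tumor volume = L × W²/2. Body weight change tracked. p values by two-tailed unpaired t-test.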

Homo sapiens [16] = species: Homo sapiens; assay: Selectivity index, ratio of Kd for human CREBBP (R1081 to G1197 residues) to Kd for human BRD2 bromodomain 2 (E348 to D455 residues)
[17] = Clearance in Balb/c mouse at 5 mg/kg, iv by LC-MS/MS analysis; type: ADME, organism-based; conditions: in vivo; outline: as §1
[18] = Plasma concentration in SCID mouse xenografted with human MDA-MB-231 cells at 50 mg/kg administered via oral gavage measured after 1 hr; type: ADME, organism-based
Outline: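 Limited PK in SCID mice bearing MDA-MB-231 tumors, 50 mg/kg given by oral gavage. Plasma and tumor tissue drug levels measured at two time points per compound. Values are the mean of two mice/tumors per time point.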

Homo sapiens [19] = species: Homo sapiens; assay: Selectivity index, ratio of Kd for human CREBBP (R1081 to G1197 residues) to Kd for human BRD4 bromodomain 2 (K333 to E460 residues)
[20] = molecular target: Bromodomain-containing protein 8 (Homo sapiens, UniProt Q9H0E9); assay: Inhibition of BRD8 bromodomain 2 (unknown origin) by BROMOScan assay
Homo sapiens [21] = species: Homo sapiens; assay: Selectivity index, ratio of Kd for human CECR2 (P423 to D543 residues) to Kd for human BRD3 bromodomain 1 (P24 to E144 residues)
[22] = molecular target: Bromodomain and WD repeat-containing protein 1 (Homo sapiens, UniProt Q9NSI6); assay: Binding affinity to human WDR9 bromodomain 2 (A1310 to E1430 residues) expressed in bacterial expression system by BROMOscan assay
Homo sapiens [23] = species: Homo sapiens; assay: Selectivity index, ratio of Kd for human CECR2 (P423 to D543 residues) to Kd for human BRD4 bromodomain 2 (K333 to E460 residues)
[24] = molecular target: Bromodomain-containing protein 7 (Homo sapiens, UniProt Q9NPI1); assay: Binding affinity to human BRD7 (L125 to R254 residues) expressed in bacterial expression system by BROMOScan assay
Homo sapiens [25] = species: Homo sapiens; assay: Selectivity index, ratio of Kd for human CREBBP (R1081 to G1197 residues) to Kd for human BRD2 bromodomain 1 (K71 to N194 residues)

Bromodomain-containing protein 7, sequence (Q9NPI1 whole entry, the tested form may be a part): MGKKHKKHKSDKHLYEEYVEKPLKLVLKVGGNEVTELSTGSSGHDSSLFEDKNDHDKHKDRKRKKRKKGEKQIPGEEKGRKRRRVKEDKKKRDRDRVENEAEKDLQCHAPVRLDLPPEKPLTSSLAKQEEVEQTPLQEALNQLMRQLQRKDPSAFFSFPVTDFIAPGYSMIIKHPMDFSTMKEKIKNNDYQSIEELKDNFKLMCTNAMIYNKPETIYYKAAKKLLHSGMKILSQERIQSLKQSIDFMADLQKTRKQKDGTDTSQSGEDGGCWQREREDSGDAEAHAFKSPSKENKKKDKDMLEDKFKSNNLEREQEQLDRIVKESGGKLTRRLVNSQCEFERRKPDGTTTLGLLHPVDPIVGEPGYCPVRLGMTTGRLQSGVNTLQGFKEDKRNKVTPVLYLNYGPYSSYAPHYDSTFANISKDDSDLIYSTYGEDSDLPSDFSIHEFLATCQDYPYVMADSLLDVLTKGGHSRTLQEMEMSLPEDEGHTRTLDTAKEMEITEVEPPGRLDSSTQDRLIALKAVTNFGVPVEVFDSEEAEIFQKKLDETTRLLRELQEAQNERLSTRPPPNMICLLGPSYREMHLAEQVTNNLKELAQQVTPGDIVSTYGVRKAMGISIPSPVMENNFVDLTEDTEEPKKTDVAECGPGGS
CREB-binding protein, sequence (Q92793 whole entry, the tested form may be a part): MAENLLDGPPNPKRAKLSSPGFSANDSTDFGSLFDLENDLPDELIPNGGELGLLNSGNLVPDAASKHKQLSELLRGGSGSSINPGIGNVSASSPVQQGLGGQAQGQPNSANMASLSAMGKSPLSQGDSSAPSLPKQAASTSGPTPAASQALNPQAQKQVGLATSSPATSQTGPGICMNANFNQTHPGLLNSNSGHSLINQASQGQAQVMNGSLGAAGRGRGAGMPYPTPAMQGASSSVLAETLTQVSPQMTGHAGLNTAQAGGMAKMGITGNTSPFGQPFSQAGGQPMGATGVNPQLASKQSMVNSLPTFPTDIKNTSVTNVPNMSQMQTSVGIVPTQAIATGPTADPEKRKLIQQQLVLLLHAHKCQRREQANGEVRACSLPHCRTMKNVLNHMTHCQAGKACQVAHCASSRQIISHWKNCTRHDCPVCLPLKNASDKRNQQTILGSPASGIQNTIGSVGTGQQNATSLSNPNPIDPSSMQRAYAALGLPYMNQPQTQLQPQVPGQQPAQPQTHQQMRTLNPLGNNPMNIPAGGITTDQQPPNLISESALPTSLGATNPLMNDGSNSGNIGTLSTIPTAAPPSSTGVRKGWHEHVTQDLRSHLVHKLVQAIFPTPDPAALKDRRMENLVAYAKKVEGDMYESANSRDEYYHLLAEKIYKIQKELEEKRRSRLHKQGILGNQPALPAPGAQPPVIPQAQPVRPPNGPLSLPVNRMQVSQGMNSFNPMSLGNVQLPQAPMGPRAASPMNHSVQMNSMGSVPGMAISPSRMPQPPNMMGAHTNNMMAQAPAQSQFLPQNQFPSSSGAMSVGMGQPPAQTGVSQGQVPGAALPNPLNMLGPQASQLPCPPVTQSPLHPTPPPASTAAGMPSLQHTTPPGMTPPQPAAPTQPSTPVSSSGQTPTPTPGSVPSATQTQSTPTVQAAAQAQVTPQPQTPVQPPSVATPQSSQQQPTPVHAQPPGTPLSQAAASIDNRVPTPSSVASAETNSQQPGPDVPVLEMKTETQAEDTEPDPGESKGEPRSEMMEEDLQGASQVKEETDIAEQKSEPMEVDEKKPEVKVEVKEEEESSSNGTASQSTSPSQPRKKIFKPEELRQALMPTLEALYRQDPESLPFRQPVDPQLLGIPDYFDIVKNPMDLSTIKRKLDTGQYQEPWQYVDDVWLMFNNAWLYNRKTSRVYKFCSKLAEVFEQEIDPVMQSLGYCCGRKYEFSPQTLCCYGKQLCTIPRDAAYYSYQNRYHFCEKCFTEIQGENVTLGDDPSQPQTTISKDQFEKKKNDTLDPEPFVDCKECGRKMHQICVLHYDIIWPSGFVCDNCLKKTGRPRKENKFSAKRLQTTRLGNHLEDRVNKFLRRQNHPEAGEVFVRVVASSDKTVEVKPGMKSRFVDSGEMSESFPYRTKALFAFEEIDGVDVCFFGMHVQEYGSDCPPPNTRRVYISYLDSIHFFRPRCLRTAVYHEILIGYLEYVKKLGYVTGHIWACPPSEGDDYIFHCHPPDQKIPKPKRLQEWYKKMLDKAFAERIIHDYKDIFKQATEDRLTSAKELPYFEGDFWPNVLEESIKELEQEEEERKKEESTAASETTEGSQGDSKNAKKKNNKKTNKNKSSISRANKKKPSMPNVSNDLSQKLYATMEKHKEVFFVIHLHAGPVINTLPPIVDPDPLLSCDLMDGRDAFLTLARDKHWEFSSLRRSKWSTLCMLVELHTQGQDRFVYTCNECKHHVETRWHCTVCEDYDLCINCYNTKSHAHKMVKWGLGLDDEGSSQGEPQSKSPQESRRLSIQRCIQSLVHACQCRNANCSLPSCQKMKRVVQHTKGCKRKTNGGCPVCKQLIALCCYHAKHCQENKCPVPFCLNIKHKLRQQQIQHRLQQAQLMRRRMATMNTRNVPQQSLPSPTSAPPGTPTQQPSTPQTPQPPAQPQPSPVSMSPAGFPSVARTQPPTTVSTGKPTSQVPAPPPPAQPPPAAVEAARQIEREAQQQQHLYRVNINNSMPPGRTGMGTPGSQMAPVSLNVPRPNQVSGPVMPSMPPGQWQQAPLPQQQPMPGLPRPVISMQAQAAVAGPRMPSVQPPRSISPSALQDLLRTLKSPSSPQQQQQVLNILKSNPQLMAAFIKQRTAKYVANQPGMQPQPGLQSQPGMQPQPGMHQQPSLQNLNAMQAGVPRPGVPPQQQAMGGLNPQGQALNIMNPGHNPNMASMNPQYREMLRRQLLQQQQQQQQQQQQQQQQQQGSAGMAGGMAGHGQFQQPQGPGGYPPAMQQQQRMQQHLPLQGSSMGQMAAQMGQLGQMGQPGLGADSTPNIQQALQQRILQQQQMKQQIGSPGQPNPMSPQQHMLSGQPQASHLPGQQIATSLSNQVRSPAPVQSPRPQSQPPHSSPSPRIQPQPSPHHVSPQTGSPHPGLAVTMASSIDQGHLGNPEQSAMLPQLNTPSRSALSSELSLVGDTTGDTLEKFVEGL
Transcription intermediary factor 1-alpha, sequence (O15164 whole entry, the tested form may be a part): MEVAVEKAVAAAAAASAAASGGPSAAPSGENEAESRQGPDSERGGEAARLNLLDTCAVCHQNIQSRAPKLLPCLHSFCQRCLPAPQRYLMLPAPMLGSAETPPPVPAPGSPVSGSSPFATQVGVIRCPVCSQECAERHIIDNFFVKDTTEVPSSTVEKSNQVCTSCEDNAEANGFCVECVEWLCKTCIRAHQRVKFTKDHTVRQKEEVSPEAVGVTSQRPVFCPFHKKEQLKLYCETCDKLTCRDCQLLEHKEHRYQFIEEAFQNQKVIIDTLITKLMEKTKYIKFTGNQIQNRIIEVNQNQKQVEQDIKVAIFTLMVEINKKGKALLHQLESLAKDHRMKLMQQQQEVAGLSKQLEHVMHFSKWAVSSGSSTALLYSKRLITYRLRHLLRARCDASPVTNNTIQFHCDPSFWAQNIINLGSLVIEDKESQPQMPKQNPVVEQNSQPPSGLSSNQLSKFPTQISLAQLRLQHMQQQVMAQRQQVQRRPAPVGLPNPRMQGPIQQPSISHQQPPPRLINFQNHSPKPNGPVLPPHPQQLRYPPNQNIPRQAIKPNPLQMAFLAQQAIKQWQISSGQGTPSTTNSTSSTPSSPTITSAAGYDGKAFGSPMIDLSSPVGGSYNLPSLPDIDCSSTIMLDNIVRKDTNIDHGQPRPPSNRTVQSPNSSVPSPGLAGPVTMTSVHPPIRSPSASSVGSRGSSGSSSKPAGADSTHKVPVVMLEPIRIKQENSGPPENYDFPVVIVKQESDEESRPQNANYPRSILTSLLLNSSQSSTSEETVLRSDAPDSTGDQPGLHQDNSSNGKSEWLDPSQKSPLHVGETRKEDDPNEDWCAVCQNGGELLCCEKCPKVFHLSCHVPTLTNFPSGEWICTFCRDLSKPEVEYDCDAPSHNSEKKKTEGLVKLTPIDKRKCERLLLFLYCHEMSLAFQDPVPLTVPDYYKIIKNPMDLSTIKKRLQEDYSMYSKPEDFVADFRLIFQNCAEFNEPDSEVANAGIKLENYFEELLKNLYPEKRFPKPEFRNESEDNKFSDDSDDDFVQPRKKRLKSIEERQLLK
Serine/threonine-protein kinase PLK4, sequence (O00444 whole entry): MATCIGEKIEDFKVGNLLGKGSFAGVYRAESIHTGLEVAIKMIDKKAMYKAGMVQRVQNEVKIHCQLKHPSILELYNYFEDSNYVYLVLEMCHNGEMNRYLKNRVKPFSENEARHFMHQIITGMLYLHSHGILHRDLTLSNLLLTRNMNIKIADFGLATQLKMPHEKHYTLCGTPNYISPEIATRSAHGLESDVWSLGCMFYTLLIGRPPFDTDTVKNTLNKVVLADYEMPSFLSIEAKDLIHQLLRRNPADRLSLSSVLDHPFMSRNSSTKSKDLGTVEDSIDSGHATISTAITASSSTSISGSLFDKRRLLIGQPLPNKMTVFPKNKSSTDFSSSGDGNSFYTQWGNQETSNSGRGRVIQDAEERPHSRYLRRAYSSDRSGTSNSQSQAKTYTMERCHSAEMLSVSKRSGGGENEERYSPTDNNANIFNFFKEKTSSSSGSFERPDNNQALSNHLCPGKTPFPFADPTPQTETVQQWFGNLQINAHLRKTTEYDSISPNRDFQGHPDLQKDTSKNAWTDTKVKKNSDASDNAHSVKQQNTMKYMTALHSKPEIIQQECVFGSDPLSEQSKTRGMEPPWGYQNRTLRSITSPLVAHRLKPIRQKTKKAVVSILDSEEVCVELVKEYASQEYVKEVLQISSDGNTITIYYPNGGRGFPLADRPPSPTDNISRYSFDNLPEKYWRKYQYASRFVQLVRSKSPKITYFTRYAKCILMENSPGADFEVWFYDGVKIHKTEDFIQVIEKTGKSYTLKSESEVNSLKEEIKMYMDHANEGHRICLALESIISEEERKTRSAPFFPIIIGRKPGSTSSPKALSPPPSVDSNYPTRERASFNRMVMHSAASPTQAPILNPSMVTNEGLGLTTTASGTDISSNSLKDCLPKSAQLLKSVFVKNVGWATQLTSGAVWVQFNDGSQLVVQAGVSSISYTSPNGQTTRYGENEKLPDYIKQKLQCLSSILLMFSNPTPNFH

Selectivity Index (Homo sapiens [1]): > 50
Selectivity Index (Homo sapiens [2]): > 20
Kd [3]: 1.1 nM
Selectivity Index (Homo sapiens [4]): > 50
Selectivity Index (Homo sapiens [5]): > 50
Selectivity Index (Homo sapiens [6]): > 20
Cmax (Mus musculus [7]): 6400 ng/mL
Selectivity Index (Homo sapiens [8]): > 50
AUC [9]: 9.05 µM·h
Kd (CREB-binding protein): 47 nM
IC50 (MDA-MB-231): 85 nM
IC50 [11]: 3900 nM
Selectivity Index (Homo sapiens [13]): > 50
Kd [14]: > 4000 nM
Selectivity Index (Homo sapiens [16]): > 20
clearance [17]: 20.8 mL/min/kg
concentration at 1 h [18]: 12600 ng/mL
Selectivity Index (Homo sapiens [19]): > 20
Kd [20]: > 5000 nM
Selectivity Index (Homo sapiens [21]): > 50
Kd [22]: > 5000 nM
Selectivity Index (Homo sapiens [23]): > 50
Kd [24]: > 5000 nM
Selectivity Index (Homo sapiens [25]): > 20
Compound: COc1cc2c(cc1-c1c(C)noc1C)[nH]c1nc(C)nc(Nc3cc(C4CC4)nn3C)c12
Activity (Mus musculus [10]): Non-Toxic
inhibition in vivo at 50 mg/kg (RS4-11 [12]): 72.3%
inhibition in vivo at 25 mg/kg (RS4-11 [15]): 49.3%
